Data: ChEMBL document CHEMBL4184148 (Bioorg Med Chem Lett, 2017)

Assays:
[1] = system: Phosphatidylinositol 4,5-bisphosphate 3-kinase catalytic subunit alpha isoform (Homo sapiens), P42336 [H1047Y]; experiment: Binding affinity to human partial length PIK3CA H1047Y mutant (R108 to N1068 residues) expressed in HEK293 cells at 1 uM by Kinomescan method relative to control; format: cell-based
[2] = target: Homeodomain-interacting protein kinase 1 (Homo sapiens) (UniProt Q86Z02); experiment: Binding affinity to wild-type human partial length HIPK1 (M146 to I555 residues) expressed in HEK293 cells at 1 uM by Kinomescan method relative to control; format: cell-based
[3] = target: SRSF protein kinase 2 (Homo sapiens) (UniProt P78362); experiment: Binding affinity to wild-type human full length SRPK2 (M1 to S686 residues) expressed in Escherichia coli BL21 at 1 uM by Kinomescan method relative to control
Sequence of SRSF protein kinase 2 (Homo sapiens) (P78362 whole entry, looked up, the tested form may be a part): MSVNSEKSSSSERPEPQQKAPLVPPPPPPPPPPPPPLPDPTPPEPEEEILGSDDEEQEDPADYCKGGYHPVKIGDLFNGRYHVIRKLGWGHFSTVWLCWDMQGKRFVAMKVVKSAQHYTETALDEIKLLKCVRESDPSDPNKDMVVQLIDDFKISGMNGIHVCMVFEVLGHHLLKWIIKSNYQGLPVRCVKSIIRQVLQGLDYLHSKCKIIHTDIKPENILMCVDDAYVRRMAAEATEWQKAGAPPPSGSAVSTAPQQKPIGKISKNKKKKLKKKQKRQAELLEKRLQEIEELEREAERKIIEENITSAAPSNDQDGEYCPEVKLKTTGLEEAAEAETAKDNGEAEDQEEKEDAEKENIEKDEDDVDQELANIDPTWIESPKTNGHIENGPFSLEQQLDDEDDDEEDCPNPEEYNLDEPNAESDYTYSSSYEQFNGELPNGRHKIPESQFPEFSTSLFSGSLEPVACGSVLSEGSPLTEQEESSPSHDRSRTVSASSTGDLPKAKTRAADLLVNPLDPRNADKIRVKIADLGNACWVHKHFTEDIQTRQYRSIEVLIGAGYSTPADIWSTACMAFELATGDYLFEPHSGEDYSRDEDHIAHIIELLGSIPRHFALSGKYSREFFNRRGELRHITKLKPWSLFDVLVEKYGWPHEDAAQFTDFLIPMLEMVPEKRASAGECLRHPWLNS
In short: (§1)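 Kinome-wide competition binding panel run by an outside provider, with each compound tested at a single concentration. Activity is read against the kinase panel.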

[4] = target: Mitogen-activated protein kinase 4 (Homo sapiens) (UniProt P31152); experiment: Binding affinity to wild-type human partial length ERK4 (M1 to L365 residues) expressed in Escherichia coli BL21 at 1 uM by Kinomescan method relative to control
[5] = target: Bone morphogenetic protein receptor type-1A (Homo sapiens) (UniProt P36894); experiment: Binding affinity to wild-type human partial length BMPR1A (Q214 to I532 residues) expressed in Escherichia coli BL21 at 1 uM by Kinomescan method relative to control
[6] = target: Serine/threonine-protein kinase VRK2 (Homo sapiens) (UniProt Q86Y07); experiment: Binding affinity to wild-type human partial length VRK2 (M1 to T336 residues) expressed in HEK293 cells at 1 uM by Kinomescan method relative to control; format: cell-based
[7] = target: Serine/threonine-protein kinase RIO1 (Homo sapiens) (UniProt Q9BRS2); experiment: Binding affinity to wild-type human full length RIOK1 (M1 to K568 residues) expressed in Escherichia coli BL21 at 1 uM by Kinomescan method relative to control
[8] = target: Serine/threonine-protein kinase Chk1 (Homo sapiens) (UniProt O14757); experiment: Binding affinity to wild-type human partial length CHEK1 (M1 to G289 residues) expressed in Escherichia coli BL21 at 1 uM by Kinomescan method relative to control
Sequence of Serine/threonine-protein kinase Chk1 (Homo sapiens) (O14757 whole entry, the tested form may be a part): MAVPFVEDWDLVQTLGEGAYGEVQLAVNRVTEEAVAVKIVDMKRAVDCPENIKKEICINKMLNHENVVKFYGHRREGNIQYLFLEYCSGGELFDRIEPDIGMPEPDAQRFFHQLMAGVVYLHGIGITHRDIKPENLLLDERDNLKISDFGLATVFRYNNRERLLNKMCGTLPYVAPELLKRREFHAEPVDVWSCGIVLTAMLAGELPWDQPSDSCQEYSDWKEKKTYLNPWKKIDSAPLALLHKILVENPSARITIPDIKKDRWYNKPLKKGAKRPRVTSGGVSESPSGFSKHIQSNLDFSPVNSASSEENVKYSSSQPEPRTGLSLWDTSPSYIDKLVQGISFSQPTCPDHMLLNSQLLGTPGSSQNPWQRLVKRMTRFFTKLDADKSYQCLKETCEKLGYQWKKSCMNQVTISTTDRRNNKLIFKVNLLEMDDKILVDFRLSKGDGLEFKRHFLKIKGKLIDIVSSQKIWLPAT

[9] = target: Serine/threonine-protein kinase WNK1 (Homo sapiens) (UniProt Q9H4A3); experiment: Binding affinity to wild-type human partial length WNK1 (Q194 to A490 residues) expressed in HEK293 cells at 1 uM by Kinomescan method relative to control; format: cell-based
[10] = target: Aurora kinase A (Homo sapiens) (UniProt O14965); experiment: Binding affinity to wild-type human partial length AURKA (E122 to K401 residues) expressed in HEK293 cells at 1 uM by Kinomescan method relative to control; format: cell-based; in short: as §1
Sequence of Aurora kinase A (Homo sapiens) (O14965 whole entry, the tested form may be a part): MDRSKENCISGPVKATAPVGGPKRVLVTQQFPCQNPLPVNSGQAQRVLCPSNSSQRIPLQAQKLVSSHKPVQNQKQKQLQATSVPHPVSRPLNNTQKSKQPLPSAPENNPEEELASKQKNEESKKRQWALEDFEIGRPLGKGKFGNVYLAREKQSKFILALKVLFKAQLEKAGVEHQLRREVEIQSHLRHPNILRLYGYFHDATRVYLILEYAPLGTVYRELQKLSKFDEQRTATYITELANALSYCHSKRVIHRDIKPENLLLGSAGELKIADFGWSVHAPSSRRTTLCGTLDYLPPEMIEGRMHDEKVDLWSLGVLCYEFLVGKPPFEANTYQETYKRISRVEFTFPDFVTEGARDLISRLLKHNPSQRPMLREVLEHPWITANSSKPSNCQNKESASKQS

[11] = target: Ephrin type-A receptor 7 (Homo sapiens) (UniProt Q15375); experiment: Binding affinity to wild-type human partial length EPHA7 (Y608 to S912 residues) expressed in Escherichia coli BL21 at 1 uM by Kinomescan method relative to control
[12] = target: Cyclin-dependent kinase 2 (Homo sapiens) (UniProt P24941); experiment: Binding affinity to wild-type human full length CDK2 (M1 to L298 residues) expressed in Escherichia coli BL21 at 1 uM by Kinomescan method relative to control
[13] = target: Mitogen-activated protein kinase kinase kinase 3 (Homo sapiens) (UniProt Q99759); experiment: Binding affinity to wild-type human partial length MAP3K3 (E320 to Y626 residues) expressed in HEK293 cells at 1 uM by Kinomescan method relative to control; format: cell-based
[14] = system: Receptor-type tyrosine-protein kinase FLT3 (Homo sapiens), P36888 [UNDEFINED MUTATION]; experiment: Binding affinity to human partial length FLT3 ITD mutant expressed in Escherichia coli BL21 at 1 uM by Kinomescan method relative to control
Sequence of Receptor-type tyrosine-protein kinase FLT3 (Homo sapiens), P36888 [UNDEFINED MUTATION] (P36888 whole entry, looked up, change not shown, the tested form may be a part): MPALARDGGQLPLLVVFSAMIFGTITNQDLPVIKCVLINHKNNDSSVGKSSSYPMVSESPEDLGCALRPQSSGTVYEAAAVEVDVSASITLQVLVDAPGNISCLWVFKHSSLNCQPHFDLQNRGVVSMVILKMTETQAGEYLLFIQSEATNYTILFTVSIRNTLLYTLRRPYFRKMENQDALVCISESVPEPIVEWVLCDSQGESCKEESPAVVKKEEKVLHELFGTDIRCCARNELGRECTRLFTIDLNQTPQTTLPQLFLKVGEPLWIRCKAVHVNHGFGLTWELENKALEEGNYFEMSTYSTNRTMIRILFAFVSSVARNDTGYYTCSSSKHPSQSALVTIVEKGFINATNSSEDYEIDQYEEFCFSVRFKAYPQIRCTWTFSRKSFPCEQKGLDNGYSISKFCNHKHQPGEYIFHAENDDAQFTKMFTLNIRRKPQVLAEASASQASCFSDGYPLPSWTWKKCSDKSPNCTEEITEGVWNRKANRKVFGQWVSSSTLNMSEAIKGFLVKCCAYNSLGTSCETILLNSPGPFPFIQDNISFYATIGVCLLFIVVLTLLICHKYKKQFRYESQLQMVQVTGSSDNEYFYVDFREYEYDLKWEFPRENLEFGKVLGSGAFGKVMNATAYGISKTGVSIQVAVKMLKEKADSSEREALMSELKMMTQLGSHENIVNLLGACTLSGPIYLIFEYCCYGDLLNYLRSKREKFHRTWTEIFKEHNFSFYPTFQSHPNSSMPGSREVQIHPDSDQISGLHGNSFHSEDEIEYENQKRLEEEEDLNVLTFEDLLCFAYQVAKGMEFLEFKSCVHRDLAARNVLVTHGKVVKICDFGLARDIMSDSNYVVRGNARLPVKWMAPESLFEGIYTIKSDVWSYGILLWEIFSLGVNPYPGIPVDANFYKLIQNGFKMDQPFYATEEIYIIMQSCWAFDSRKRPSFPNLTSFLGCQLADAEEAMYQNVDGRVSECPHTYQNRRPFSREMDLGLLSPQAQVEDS

[15] = target: Tyrosine-protein kinase Fes/Fps (Homo sapiens) (UniProt P07332); experiment: Binding affinity to wild-type human partial length FES (I527 to R822 residues) expressed in Escherichia coli BL21 at 1 uM by Kinomescan method relative to control
Sequence of Tyrosine-protein kinase Fes/Fps (Homo sapiens) (P07332 whole entry, the tested form may be a part): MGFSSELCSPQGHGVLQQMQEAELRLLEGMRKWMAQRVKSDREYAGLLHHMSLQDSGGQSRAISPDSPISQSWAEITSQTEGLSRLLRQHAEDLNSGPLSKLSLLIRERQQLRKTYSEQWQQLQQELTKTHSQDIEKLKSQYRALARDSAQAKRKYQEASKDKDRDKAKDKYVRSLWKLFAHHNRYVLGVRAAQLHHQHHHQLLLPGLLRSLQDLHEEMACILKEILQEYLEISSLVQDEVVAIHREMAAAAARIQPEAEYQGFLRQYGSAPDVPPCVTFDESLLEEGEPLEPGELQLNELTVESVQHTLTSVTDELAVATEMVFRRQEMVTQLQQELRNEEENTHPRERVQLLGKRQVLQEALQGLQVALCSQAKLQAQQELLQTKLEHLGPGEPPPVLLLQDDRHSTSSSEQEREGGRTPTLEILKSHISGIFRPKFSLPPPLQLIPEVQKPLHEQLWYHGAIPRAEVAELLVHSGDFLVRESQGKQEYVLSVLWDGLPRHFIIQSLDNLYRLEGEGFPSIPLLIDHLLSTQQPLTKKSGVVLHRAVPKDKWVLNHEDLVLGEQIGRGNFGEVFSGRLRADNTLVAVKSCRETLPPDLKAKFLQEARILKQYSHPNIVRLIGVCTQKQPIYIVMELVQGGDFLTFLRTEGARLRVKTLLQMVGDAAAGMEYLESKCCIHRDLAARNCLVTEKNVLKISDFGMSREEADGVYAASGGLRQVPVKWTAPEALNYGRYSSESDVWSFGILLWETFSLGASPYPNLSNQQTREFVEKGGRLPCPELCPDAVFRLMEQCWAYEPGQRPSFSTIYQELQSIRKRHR

[16] = target: Bone morphogenetic protein receptor type-1B (Homo sapiens) (UniProt O00238); experiment: Binding affinity to wild-type human partial length BMPR1B (D178 to L502 residues) expressed in HEK293 cells at 1 uM by Kinomescan method relative to control; format: cell-based
[17] = system: Proto-oncogene tyrosine-protein kinase receptor Ret (Homo sapiens), P07949 [V804L]; experiment: Binding affinity to human partial length RET V804L mutant (E713 to D1014 residues) expressed in Escherichia coli BL21 at 1 uM by Kinomescan method relative to control
Sequence of Proto-oncogene tyrosine-protein kinase receptor Ret (Homo sapiens), P07949 [V804L] (P07949 whole entry V804L, the tested form may be a part): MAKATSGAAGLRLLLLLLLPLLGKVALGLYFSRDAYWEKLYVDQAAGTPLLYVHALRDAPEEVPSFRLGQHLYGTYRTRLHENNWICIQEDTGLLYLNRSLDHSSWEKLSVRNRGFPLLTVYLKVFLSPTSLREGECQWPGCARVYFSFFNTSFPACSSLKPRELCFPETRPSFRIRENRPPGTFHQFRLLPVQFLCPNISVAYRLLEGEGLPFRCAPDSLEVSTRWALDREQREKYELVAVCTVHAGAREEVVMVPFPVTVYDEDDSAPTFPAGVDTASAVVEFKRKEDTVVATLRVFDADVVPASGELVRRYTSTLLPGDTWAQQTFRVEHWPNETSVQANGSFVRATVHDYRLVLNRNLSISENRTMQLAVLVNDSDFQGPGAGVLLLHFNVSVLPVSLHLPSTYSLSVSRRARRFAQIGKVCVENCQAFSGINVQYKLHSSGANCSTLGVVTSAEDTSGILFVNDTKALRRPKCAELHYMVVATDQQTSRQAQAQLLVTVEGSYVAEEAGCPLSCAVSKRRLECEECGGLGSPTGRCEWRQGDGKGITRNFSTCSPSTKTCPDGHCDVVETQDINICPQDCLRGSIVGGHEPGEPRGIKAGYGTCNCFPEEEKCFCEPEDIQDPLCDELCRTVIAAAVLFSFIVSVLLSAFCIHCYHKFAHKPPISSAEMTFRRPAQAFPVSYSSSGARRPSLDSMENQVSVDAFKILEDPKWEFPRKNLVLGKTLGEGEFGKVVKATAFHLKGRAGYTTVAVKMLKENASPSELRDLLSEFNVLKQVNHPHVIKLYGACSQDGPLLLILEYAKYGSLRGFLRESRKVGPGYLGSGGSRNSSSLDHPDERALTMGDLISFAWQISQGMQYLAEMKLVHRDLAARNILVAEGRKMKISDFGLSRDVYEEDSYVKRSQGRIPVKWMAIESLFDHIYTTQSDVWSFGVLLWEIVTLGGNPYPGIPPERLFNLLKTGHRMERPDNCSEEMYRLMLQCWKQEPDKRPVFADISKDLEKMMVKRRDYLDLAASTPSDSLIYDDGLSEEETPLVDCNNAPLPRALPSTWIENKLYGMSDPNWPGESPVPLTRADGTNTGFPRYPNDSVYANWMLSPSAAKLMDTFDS

[18] = target: NT-3 growth factor receptor (Homo sapiens) (UniProt Q16288); experiment: Binding affinity to wild-type human partial length TRKC (Q531 to G825 residues) expressed in HEK293 cells at 1 uM by Kinomescan method relative to control; format: cell-based
[19] = system: Leucine-rich repeat serine/threonine-protein kinase 2 (Homo sapiens), Q5S007 [G2019S]; experiment: Binding affinity to human partial length LRRK2 G2019S mutant (H970 to E2527 residues) expressed in HEK293 cells at 1 uM by Kinomescan method relative to control; format: cell-based
[20] = target: Cyclin-dependent kinase 7 (Homo sapiens) (UniProt P50613); experiment: Binding affinity to wild-type human full length CDK7 (M1 to L344 residues) expressed in HEK293 cells at 1 uM by Kinomescan method relative to control; format: cell-based
In short: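 Run as one kinome-wide competition binding panel with each compound at a single fixed concentration. Results were plotted as a kinome-wide selectivity map.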

[21] = target: Serine/threonine-protein kinase tousled-like 2 (Homo sapiens) (UniProt Q86UE8); experiment: Binding affinity to wild-type human partial length TLK2 (E424 to N749 residues) expressed in Escherichia coli BL21 at 1 uM by Kinomescan method relative to control
[22] = target: Bone morphogenetic protein receptor type-2 (Homo sapiens) (UniProt Q13873); experiment: Binding affinity to wild-type human partial length BMPR2 (R179 to Q526 residues) expressed in HEK293 cells at 1 uM by Kinomescan method relative to control; format: cell-based
[23] = target: Phosphatidylinositol 4,5-bisphosphate 3-kinase catalytic subunit alpha isoform (Homo sapiens) (UniProt P42336); experiment: Binding affinity to wild-type human partial length PIK3CA (R108 to N1068 residues) expressed in HEK293 cells at 1 uM by Kinomescan method relative to control; format: cell-based
[24] = target: Cyclin-dependent kinase 18 (Homo sapiens) (UniProt Q07002); experiment: Binding affinity to wild-type human full length PCTK3 (M3 to F474 residues) expressed in Escherichia coli BL21 at 1 uM by Kinomescan method relative to control; in short: as §1
Sequence of Cyclin-dependent kinase 18 (Homo sapiens) (Q07002 whole entry, the tested form may be a part): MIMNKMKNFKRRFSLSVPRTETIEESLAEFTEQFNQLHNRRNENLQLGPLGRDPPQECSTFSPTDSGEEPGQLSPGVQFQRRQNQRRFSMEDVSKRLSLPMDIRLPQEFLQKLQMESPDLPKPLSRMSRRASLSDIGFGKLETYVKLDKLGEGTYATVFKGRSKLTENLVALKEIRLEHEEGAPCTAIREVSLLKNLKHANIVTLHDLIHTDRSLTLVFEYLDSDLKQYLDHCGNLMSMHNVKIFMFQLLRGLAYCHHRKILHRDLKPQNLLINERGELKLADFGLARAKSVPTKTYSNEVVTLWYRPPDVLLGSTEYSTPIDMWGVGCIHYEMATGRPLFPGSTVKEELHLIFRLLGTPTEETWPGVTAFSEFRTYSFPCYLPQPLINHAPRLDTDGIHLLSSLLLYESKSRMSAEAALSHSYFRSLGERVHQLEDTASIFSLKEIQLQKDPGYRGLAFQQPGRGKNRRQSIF

[25] = target: Insulin receptor (Homo sapiens) (UniProt P06213); experiment: Binding affinity to wild-type human partial length INSR (P997 to E1318 residues) expressed in HEK293 cells at 1 uM by Kinomescan method relative to control; format: cell-based

SMILES | Activity [1] [%] | Activity [2] [%] | Activity [3] [%] | Activity [4] [%] | Activity [5] [%] | Activity [6] [%] | Activity [7] [%] | Activity [8] [%] | Activity [9] [%] | Activity [10] [%] | Activity [11] [%] | Activity [12] [%] | Activity [13] [%] | Activity [14] [%] | Activity [15] [%] | Activity [16] [%] | Activity [17] [%] | Activity [18] [%] | Activity [19] [%] | Activity [20] [%] | other results
CCC(=O)Nc1ccc(C(=O)Nc2ccc(Nc3ncc4c(n3)N(C)c3ccc(C)cc3C(=O)N4C)cc2)cc1 | 72 | 67 | 100 | 95 | 100 | 61 | 68 | 87 | 100 | 0.45 | 86 | 97 | 63 | 94 | 99 | 62 | 63 | 89 | 100 | 66 | Activity [21]: 100%; Activity [22]: 77%; Activity [23]: 87%; Activity [24]: 86%; Activity [25]: 65%
C=CC(=O)Nc1ccc(C(=O)Nc2ccc(Nc3ncc4c(n3)N(C)c3ccc(C)cc3C(=O)N4C)cc2)cc1 | 62 | 87 | 99 | 85 | 82 | 100 | 84 | 100 | 100 | 0 | 94 | 100 | 86 | 83 | 90 | 100 | 84 | 100 | 99 | 80 | Activity [21]: 98%; Activity [22]: 95%; Activity [23]: 76%; Activity [24]: 99%; Activity [25]: 97%
